Assay results taken from ChEMBL document CHEMBL4680084, “New β-Lactam Derivatives Modulate Cell Adhesion and Signaling Mediated by RGD-Binding and Leukocyte Integrins” (J Med Chem, 2016).

Columns and labels:
Integrin alpha-V/beta-5 [1] = target: T1, Integrin alpha-V/beta-5 (Homo sapiens, UniProt P06756+P18084); test: Agonist activity at alphaVbeta5 in human MCF7 cells assessed as increase in cell adhesion to fibrinogen pre-incubated for 30 mins before fibrinogen and further incubated for 1 hr by nitrophenyl-N-acetyl-beta-D-glucosaminide substrate based chromogenic assay
Method in brief: (§1)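 Compound or methanol vehicle pre-incubated with cells for 30 min at room temperature. Cells then plated on wells coated overnight at 4 °C with fibronectin 10 µg/mL (SK-MEL-24, K562, HT-29) or fibrinogen 10 µg/mL (MCF7, HEL). Seeding was 50,000 cells/well, or 100000 for HEL. Adhesion ran 1 h at room temperature. Wells washed with 1% BSA/PBS. Adherent cells read by hexosaminidase substrate, absorbance 405 nm. Quadruplicate, at least three repeats.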

K562 = test: Toxicity in human K562 cells assessed as induction of cell necrosis and/or apoptosis incubated for 3 hrs by annexin V-PE and 7-AAD staining based by flow cytometry; conditions: k562, 3 h
Method in brief: (§2)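 After 3 h incubation, cells resuspended in complete medium and stained with annexin V-PE/7-AAD reagent for 20 min at room temperature in the dark. Flow cytometry sorted cells into viable, early apoptotic and late apoptotic/necrotic populations.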

HT-29 = test: Toxicity in human HT-29 cells assessed as induction of cell necrosis and/or apoptosis incubated for 3 hrs by annexin V-PE and 7-AAD staining based by flow cytometry; conditions: ht-29, 3 h; method in brief: as §2
Integrin alpha-V/beta-3 [2] = target: T2, Integrin alpha-V/beta-3 (Homo sapiens, UniProt P05106+P06756); test: Antagonist activity at alphaVbeta3 in human SK-MEL-24 cells assessed as reduction in cell adhesion to fibronectin pre-incubated for 30 mins before fibronectin and further incubated for 1 hr by nitrophenyl-N-acetyl-beta-D-glucosaminide substrate based chromogenic assay
Method in brief: as §1, with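 “BSA/PBS.” for “BSA/PBS. Adherent cells read by hexosaminidase substrate, absorbance 405 nm.”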

[3] = target: T3, Integrin alpha-L/beta-2 (LFA-1) (Homo sapiens, UniProt P05107+P20701); test: Antagonist activity at alphaLbeta2 in human Jurkat E6.1 cells assessed as reduction in cell adhesion to ICAM1 pre-incubated for 30 mins before ICAM1 and further incubated for 30 mins by […]; type: cell-based
Method in brief: (§3)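 Jurkat E6.1 cells labelled with CellTracker green CMFDA (12.5 µM, 30 min, 37 °C), washed, then pre-incubated 30 min at 37 °C with compound or methanol. Plated at 500,000/well on VCAM-1 (α4β1) or ICAM-1 (αLβ2) coated wells (5 µg/mL) for 30 min at 37 °C. Cells lysed in 0.5% Triton X-100; fluorescence read Ex485/Em535. Quadruplicate, at least three repeats.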

HEL = test: Toxicity in human HEL cells assessed as induction of cell necrosis and/or apoptosis incubated for 3 hrs by annexin V-PE and 7-AAD staining based by flow cytometry; method in brief: as §2
[4] = target: T3, Integrin alpha-L/beta-2 (LFA-1); test: Agonist activity at alphaLbeta2 in human Jurkat E6.1 cells assessed as increase in cell adhesion to ICAM1 pre-incubated for 30 mins before ICAM1 and further incubated for 30 mins by […]; type: cell-based; method in brief: as §3
SK-MEL-24 = test: Toxicity in human SK-MEL-24 cells assessed as induction of cell necrosis and/or apoptosis incubated for 3 hrs by annexin V-PE and 7-AAD staining based by flow cytometry; conditions: sk-mel-24, 3 h; method in brief: as §2
Integrin alpha-V/beta-6 [5] = target: T4, Integrin alpha-V/beta-6 (Homo sapiens, UniProt P06756+P18564); test: Agonist activity at alphaVbeta6 in human HT-29 cells assessed as increase in cell adhesion to fibronectin pre-incubated for 30 mins before fibronectin and further incubated for 1 hr by nitrophenyl-N-acetyl-beta-D-glucosaminide substrate based chromogenic assay; method in brief: as §1
Integrin alpha-V/beta-3 [6] = target: T2, Integrin alpha-V/beta-3; test: Agonist activity at alphaVbeta3 in human SK-MEL-24 cells assessed as increase in cell adhesion to fibronectin pre-incubated for 30 mins before fibronectin and further incubated for 1 hr by nitrophenyl-N-acetyl-beta-D-glucosaminide substrate based chromogenic assay; method in brief: as §1
Integrin alpha-4/beta-1 [7] = target: T5, Integrin alpha-4/beta-1 (Homo sapiens, UniProt P05556+P13612); test: Antagonist activity at alpha4beta1 in human Jurkat E6.1 cells assessed as reduction in cell adhesion to VCAM1 pre-incubated for 30 mins before VCAM1 and further incubated for 30 mins by […]; type: cell-based
Integrin alpha-V/beta-6 [8] = target: T4, Integrin alpha-V/beta-6; test: Antagonist activity at alphaVbeta6 in human HT-29 cells assessed as reduction in cell adhesion to fibronectin pre-incubated for 30 mins before fibronectin and further incubated for 1 hr by nitrophenyl-N-acetyl-beta-D-glucosaminide substrate based chromogenic assay
Method in brief: as §1, with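 “BSA/PBS.” for “BSA/PBS. Adherent cells read by hexosaminidase substrate, absorbance 405 nm.”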

[9] = target: T6, Integrin alpha-IIb/beta-3 (Homo sapiens, UniProt P05106+P08514); test: Antagonist activity at alpha2bbeta3 in human HEL cells assessed as reduction in cell adhesion to fibrinogen pre-incubated for 30 mins before fibrinogen and further incubated for 1 hr by nitrophenyl-N-acetyl-beta-D-glucosaminide substrate based chromogenic assay
Method in brief: as §1, with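 “BSA/PBS.” for “BSA/PBS. Adherent cells read by hexosaminidase substrate, absorbance 405 nm.”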

MCF7 = test: Toxicity in human MCF7 cells assessed as induction of cell necrosis and/or apoptosis incubated for 3 hrs by annexin V-PE and 7-AAD staining based by flow cytometry; conditions: mcf7, 3 h; method in brief: as §2
Integrin alpha-V/beta-5 [10] = target: T1, Integrin alpha-V/beta-5; test: Antagonist activity at alphaVbeta5 in human MCF7 cells assessed as reduction in cell adhesion to fibrinogen pre-incubated for 30 mins before fibrinogen and further incubated for 1 hr by nitrophenyl-N-acetyl-beta-D-glucosaminide substrate based chromogenic assay
Method in brief: as §1, with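 “BSA/PBS.” for “BSA/PBS. Adherent cells read by hexosaminidase substrate, absorbance 405 nm.”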

[11] = target: T6, Integrin alpha-IIb/beta-3; test: Agonist activity at alpha2bbeta3 in human HEL cells assessed as increase in cell adhesion to fibrinogen pre-incubated for 30 mins before fibrinogen and further incubated for 1 hr by nitrophenyl-N-acetyl-beta-D-glucosaminide substrate based chromogenic assay
Method in brief: as §1, with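 “BSA/PBS.” for “BSA/PBS. Adherent cells read by hexosaminidase substrate, absorbance 405 nm.”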

Integrin alpha-4/beta-1 [12] = target: T5, Integrin alpha-4/beta-1; test: Agonist activity at alpha4beta1 in human Jurkat E6.1 cells assessed as increase in cell adhesion to VCAM1 pre-incubated for 30 mins before VCAM1 and further incubated for 30 mins by […]; type: cell-based; method in brief: as §3
Integrin alpha-5/beta-1 [13] = target: T7, Integrin alpha-5/beta-1 (Homo sapiens, UniProt P05556+P08648); test: Antagonist activity at alpha5beta1 in human K562 cells assessed as reduction in cell adhesion to fibronectin pre-incubated for 30 mins before fibronectin and further incubated for 1 hr by nitrophenyl-N-acetyl-beta-D-glucosaminide substrate based chromogenic assay; method in brief: as §1
Integrin alpha-5/beta-1 [14] = target: T7, Integrin alpha-5/beta-1; test: Agonist activity at alpha5beta1 in human K562 cells assessed as increase in cell adhesion to fibronectin pre-incubated for 30 mins before fibronectin and further incubated for 1 hr by nitrophenyl-N-acetyl-beta-D-glucosaminide substrate based chromogenic assay; method in brief: as §1

T1 sequence (P06756 31-889 limits assumed): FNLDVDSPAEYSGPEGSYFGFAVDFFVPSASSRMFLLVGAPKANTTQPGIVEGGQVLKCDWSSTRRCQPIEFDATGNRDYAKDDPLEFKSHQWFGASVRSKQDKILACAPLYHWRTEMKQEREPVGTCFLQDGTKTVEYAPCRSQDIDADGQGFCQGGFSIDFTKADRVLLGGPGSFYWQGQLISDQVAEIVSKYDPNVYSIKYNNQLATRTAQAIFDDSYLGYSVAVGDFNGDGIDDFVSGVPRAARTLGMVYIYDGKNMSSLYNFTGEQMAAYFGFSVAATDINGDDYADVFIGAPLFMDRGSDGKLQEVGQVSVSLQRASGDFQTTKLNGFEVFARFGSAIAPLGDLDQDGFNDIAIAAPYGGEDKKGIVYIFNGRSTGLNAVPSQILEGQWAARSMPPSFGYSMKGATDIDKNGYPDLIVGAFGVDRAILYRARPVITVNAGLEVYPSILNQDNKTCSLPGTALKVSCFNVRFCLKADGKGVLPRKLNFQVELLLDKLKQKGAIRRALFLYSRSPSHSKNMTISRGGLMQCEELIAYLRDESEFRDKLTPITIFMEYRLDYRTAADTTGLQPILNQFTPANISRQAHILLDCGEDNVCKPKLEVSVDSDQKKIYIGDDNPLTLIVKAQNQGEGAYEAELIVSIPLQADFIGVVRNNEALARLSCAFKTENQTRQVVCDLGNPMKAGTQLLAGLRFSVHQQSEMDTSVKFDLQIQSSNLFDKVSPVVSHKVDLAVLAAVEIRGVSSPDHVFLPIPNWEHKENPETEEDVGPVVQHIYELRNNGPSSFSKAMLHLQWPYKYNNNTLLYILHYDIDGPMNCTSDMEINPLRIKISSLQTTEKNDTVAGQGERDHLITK
T1 sequence (P06756 891-1048 limits assumed): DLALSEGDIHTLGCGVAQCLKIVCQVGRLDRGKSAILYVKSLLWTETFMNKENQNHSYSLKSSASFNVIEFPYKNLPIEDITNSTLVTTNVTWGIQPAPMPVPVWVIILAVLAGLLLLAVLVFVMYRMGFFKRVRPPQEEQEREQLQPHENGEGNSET
T1 sequence (P18084 24-799 limits assumed): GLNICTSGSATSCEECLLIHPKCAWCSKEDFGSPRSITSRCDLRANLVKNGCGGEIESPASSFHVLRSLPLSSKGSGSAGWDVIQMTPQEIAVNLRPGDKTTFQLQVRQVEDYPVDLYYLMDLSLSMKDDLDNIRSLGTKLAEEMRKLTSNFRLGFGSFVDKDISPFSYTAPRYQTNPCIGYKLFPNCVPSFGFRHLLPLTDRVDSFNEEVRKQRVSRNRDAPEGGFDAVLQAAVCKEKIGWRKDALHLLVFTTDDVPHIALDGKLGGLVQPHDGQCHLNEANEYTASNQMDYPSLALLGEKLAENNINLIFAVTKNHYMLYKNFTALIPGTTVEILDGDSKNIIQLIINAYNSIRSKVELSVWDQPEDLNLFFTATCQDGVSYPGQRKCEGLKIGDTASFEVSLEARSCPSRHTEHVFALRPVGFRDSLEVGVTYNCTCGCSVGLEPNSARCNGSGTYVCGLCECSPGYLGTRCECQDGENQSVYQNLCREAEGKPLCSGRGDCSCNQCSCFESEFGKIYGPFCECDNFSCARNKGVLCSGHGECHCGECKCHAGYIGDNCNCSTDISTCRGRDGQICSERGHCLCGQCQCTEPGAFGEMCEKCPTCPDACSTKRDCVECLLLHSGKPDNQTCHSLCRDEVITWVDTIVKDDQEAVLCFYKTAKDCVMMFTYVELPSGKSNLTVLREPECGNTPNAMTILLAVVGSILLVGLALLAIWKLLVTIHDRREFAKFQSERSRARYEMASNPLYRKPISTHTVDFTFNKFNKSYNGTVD
T4 sequence (P06756 31-889 limits assumed): as the sequence (P06756 31-889 limits assumed) above
T4 sequence (P06756 891-1048 limits assumed): as the sequence (P06756 891-1048 limits assumed) above
T4 sequence (P18564 22-788 limits assumed): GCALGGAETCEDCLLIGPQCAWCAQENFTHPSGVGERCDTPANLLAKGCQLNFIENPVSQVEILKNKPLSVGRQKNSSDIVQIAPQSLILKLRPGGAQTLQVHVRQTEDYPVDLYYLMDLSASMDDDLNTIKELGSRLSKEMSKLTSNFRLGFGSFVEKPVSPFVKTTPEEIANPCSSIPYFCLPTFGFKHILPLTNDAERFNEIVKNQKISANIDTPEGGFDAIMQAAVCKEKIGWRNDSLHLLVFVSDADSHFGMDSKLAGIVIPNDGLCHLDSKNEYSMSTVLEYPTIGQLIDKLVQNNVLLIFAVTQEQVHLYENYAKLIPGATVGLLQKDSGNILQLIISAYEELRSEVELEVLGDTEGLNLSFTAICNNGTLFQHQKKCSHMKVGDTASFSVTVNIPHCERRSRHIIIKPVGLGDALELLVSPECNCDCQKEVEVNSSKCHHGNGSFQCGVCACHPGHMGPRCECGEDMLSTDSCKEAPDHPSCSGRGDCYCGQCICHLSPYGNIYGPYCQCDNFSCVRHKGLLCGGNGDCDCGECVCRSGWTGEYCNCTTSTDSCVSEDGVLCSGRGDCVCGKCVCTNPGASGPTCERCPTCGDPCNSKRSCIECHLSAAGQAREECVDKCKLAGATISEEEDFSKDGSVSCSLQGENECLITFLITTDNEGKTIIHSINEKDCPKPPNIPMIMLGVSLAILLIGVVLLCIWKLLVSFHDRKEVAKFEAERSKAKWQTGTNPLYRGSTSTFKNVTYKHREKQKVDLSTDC
T7 sequence (P05556 21-798 limits assumed): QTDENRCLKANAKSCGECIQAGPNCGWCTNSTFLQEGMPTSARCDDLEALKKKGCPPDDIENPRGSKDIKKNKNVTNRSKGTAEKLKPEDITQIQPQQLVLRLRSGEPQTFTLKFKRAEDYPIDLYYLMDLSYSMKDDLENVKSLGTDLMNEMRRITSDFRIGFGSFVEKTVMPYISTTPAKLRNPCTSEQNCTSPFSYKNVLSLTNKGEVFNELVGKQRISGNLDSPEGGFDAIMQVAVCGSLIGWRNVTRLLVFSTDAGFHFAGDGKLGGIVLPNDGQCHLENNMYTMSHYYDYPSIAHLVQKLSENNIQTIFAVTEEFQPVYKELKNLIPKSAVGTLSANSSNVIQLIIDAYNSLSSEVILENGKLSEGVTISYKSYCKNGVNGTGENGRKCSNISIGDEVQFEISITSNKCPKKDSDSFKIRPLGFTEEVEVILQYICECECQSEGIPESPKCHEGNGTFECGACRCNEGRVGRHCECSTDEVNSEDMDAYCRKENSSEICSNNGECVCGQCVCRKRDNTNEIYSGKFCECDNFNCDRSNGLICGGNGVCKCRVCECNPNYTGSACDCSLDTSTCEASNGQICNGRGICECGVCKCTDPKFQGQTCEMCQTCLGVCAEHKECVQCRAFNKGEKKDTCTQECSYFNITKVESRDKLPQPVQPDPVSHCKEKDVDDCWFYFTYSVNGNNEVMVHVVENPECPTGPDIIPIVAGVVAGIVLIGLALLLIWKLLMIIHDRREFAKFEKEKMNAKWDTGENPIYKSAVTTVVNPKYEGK
T7 sequence (P08648 42-894 limits assumed): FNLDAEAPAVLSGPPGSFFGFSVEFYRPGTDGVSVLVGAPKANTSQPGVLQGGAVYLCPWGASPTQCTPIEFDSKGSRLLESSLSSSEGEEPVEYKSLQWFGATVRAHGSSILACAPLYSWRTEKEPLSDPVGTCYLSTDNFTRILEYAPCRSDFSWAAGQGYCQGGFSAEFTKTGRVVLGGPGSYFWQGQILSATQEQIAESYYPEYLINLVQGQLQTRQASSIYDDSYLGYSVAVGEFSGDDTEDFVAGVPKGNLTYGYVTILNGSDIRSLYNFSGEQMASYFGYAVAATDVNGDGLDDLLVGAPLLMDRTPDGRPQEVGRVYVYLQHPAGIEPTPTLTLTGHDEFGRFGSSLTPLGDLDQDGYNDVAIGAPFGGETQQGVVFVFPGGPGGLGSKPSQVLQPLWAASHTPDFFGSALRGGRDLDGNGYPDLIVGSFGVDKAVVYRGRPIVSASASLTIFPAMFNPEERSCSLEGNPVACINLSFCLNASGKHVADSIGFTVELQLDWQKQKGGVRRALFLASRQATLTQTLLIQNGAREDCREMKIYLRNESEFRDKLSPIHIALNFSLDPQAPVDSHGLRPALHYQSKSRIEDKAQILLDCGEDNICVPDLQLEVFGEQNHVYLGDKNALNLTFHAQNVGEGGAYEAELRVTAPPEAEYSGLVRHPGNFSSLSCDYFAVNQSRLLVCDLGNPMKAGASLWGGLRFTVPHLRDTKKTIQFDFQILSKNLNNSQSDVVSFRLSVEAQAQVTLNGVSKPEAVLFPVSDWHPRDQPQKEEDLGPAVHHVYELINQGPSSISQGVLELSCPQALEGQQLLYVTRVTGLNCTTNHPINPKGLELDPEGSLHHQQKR
T7 sequence (P08648 895-1049 limits assumed): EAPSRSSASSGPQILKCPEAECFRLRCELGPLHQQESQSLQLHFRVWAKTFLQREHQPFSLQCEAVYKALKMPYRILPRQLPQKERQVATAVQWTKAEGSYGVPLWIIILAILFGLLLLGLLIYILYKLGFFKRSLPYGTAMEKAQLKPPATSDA

NCc1ccc(NC(=O)N2C(=O)C[C@H]2C(=O)O)cc1.O=C(O)C(F)(F)F
EC50 (Integrin alpha-V/beta-5 [1]): > 5 µM | Activity (K562): Non-Toxic | Activity (HT-29): Non-Toxic | IC50 (Integrin alpha-V/beta-3 [2]): > 5000 nM | IC50 [3]: > 5 µM | Activity (HEL): Non-Toxic | EC50 [4]: > 5 µM | Activity (SK-MEL-24): Non-Toxic | EC50 (Integrin alpha-V/beta-6 [5]): > 5 µM | EC50 (Integrin alpha-V/beta-3 [6]): > 5 µM | IC50 (Integrin alpha-4/beta-1 [7]): > 5 µM | IC50 (Integrin alpha-V/beta-6 [8]): > 5 µM | IC50 [9]: > 5 µM | Activity (MCF7): Non-Toxic | IC50 (Integrin alpha-V/beta-5 [10]): > 5000 nM | EC50 [11]: > 5 µM | EC50 (Integrin alpha-4/beta-1 [12]): > 5 µM

O=C(O)CC1CC(=O)N1C(=O)NCc1ccccc1 (centres undefined)
EC50 (Integrin alpha-V/beta-5 [1]): > 5 µM | Activity (K562): Non-Toxic | Activity (HT-29): Non-Toxic | IC50 (Integrin alpha-V/beta-3 [2]): > 5000 nM | IC50 [3]: > 5 µM | Activity (HEL): Non-Toxic | EC50 [4]: > 5 µM | Activity (SK-MEL-24): Non-Toxic | EC50 (Integrin alpha-V/beta-6 [5]): > 5 µM | EC50 (Integrin alpha-V/beta-3 [6]): > 5 µM | IC50 (Integrin alpha-4/beta-1 [7]): > 5 µM | IC50 (Integrin alpha-V/beta-6 [8]): > 5 µM | IC50 [9]: > 5 µM | Activity (MCF7): Non-Toxic | IC50 (Integrin alpha-V/beta-5 [10]): > 5000 nM | EC50 [11]: > 5 µM | IC50 (Integrin alpha-5/beta-1 [13]): 417 nM | EC50 (Integrin alpha-4/beta-1 [12]): > 5 µM

H-GRGDTP-OH
Activity (K562): Non-Toxic | Activity (HT-29): Non-Toxic | IC50 (Integrin alpha-V/beta-3 [2]): 926 nM | Activity (HEL): Non-Toxic | Activity (SK-MEL-24): Non-Toxic | EC50 (Integrin alpha-V/beta-6 [5]): > 5 µM | IC50 (Integrin alpha-V/beta-6 [8]): > 5 µM | IC50 [9]: > 5 µM | Activity (MCF7): Non-Toxic | IC50 (Integrin alpha-V/beta-5 [10]): 34.2 nM | EC50 [11]: > 5 µM | IC50 (Integrin alpha-5/beta-1 [13]): 0.62 nM

Ac-DRLDS-OH
EC50 (Integrin alpha-5/beta-1 [14]): > 5 µM | Activity (K562): Non-Toxic | Activity (HT-29): Non-Toxic | Activity (HEL): Non-Toxic | Activity (SK-MEL-24): Non-Toxic | EC50 (Integrin alpha-V/beta-6 [5]): > 5 µM | IC50 (Integrin alpha-V/beta-6 [8]): > 5 µM | IC50 [9]: > 5 µM | Activity (MCF7): Non-Toxic | IC50 (Integrin alpha-V/beta-5 [10]): 2280 nM | EC50 [11]: > 5 µM | IC50 (Integrin alpha-5/beta-1 [13]): > 5000 nM
